Assays:
Liver [1] = test: Unbound intrinsic clearance in mouse liver microsomes; type: ADME, microsome
How it was run: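 Liver microsome stability is expressed as unbound intrinsic clearance, Cl_int,u, in L/hr/kg. Dextromethorphan served as the in-house low-clearance reference control and verapamil as the high-clearance reference control.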

[2] = target: T1, Bromodomain-containing protein 4 (Homo sapiens, UniProt O60885); test: Binding affinity to human N-terminal His6-tagged BRD4 BD1-BD2 (K57 to K550 residues) after 1 hr using alexa-647 conjugated probe by TR-FRET assay
[3] = target: T1, Bromodomain-containing protein 4; test: Inhibition of BRD4 in human H1299 cells assessed as decrease in HPV LCR-E2-EP400-mediated transcriptional repression after 24 hrs by Bright-Glo luciferase reporter gene assay; type: cell-based
Liver [4] = test: Unbound intrinsic clearance in rat liver microsomes at 10 uM preincubated for 5 mins followed by NADPH addition measured after 60 mins by HPLC-UV-MS analysis; type: ADME, microsome; conditions: 1 h
Liver [5] = test: Unbound intrinsic clearance in human liver microsomes at 10 uM preincubated for 5 mins followed by NADPH addition measured after 60 mins by HPLC-UV-MS analysis; type: ADME, microsome; conditions: 1 h
MX1 = test: Antiproliferative activity against human MX1 cells after 72 hrs by Cell Titer Glo assay; type: functional, cell-based; conditions: MX1, 72 h
[6] = Permeability in MDCK cells; type: ADME, cell-based, Canis lupus familiaris; conditions: dog, read-out: permeability
[7] = Oral bioavailability in rat at 1 mg/kg; type: ADME, organism-based; conditions: in vivo
How it was run: (§1)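 In rats, 1 mg/kg was given by both IV and PO routes. IV clearance is unbound (Cl_p,u, L/hr/kg). FaFg is taken as F/(1-Clp/Qh), using rat Qh 3.8 L/hr/kg. Unbound plasma fraction was determined in rat plasma.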

Mus musculus [8] = test: Plasma unbound clearance in mouse at 3 mg/kg, iv; type: ADME, organism-based; conditions: in vivo
How it was run: (§2)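 Mouse PK: 3 mg/kg IV and 10 mg/kg PO. Clearance is expressed unbound, Cl_p,u in L/hr/kg. AUC is unbound, in µM*hr. FaFg is computed as F/(1-Clp/Qh), with mouse liver blood flow Qh 5.2 L/hr/kg. Unbound plasma fraction was measured separately.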

[9] = Fraction unbound in rat plasma at 1 uM after 4 hrs by LC-MS/MS method; type: ADME, cell-free
[10] = Fraction unbound in mouse plasma at 1 uM after 4 hrs by LC-MS/MS method; type: ADME, cell-free
Mus musculus [11] = test: Unbound AUC in mouse at 10 mg/kg, po; type: ADME, organism-based; conditions: in vivo; how it was run: as §2
Mus musculus [12] = test: Oral absorption in mouse at 10 mg/kg; type: ADME, organism-based; conditions: in vivo
How it was run: (§3)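 Oral absorption is expressed as FaFg, calculated as F/(1-Clp/Qh). Liver blood flow (Qh) was 5.2 L/hr/kg for mouse and 3.8 L/hr/kg for rat. Mouse dosing was 3 mg/kg IV and 10 mg/kg PO; rat dosing was 1 mg/kg IV and PO.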

Rattus norvegicus [13] = test: Oral absorption in rat at 1 mg/kg; type: ADME, organism-based; conditions: in vivo; how it was run: as §3
[14] = Oral bioavailability in mouse at 10 mg/kg; type: ADME, organism-based; conditions: in vivo; how it was run: as §2
Rattus norvegicus [15] = test: Plasma unbound clearance in rat at 1 mg/kg, iv; type: ADME, organism-based; conditions: in vivo; how it was run: as §1
Rattus norvegicus [16] = test: Unbound AUC in rat at 1 mg/kg, po; conditions: in vivo
[17] = Toxicity in iv dosed NOD.SCID mouse xenografted with gamma-irradiated human Kasumi-1 cells administered as […] for every 7 days; type: organism-based; conditions: in vivo
How it was run: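 Kasumi-1 AML xenograft in mice; dosing intravenous once every 7 days at 8 mg/kg.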

Mus musculus [18] = test: Toxicity in NOD.SCID mouse assessed as maximum mean body weight loss at 8 mg/kg, iv qd for every 7 days (reference value: 9%); type: organism-based; conditions: in vivo, 168 h

For `Cn1cc(-c2cc(NS(C)(=O)=O)ccc2OC2CCCCC2)c2cc[nH]c2c1=O`, the CL free (Liver [1]) was 220 L/h/kg, the Ki [2] was 3.7 nM and the EC50 [3] was 18 nM. It also gave a CL free (Liver [4]) of 96 L/h/kg, a CL free (Liver [5]) of 27 L/h/kg and an EC50 (MX1) of 14 nM. The Papp [6] was 23 ×10⁻⁶ cm/s.
`CCS(=O)(=O)Nc1ccc(OCC(C)(C)C)c(-c2cn(C)c(=O)c3[nH]ccc23)c1` gave a CL free (Liver [1]) of 62 L/h/kg, a Ki [2] of 38 nM and an EC50 [3] of 79 nM. It also gave a CL free (Liver [4]) of 26 L/h/kg, a CL free (Liver [5]) of 17 L/h/kg and an EC50 (MX1) of 77 nM. The Papp [6] was 43 ×10⁻⁶ cm/s.
`Cn1cc(-c2cc(NS(C)(=O)=O)ccc2OC2CCC(F)(F)CC2)c2cc[nH]c2c1=O` gave a CL free (Liver [1]) of 43 L/h/kg, a Ki [2] of 19 nM and an EC50 [3] of 20 nM. It also gave a CL free (Liver [4]) of 12 L/h/kg, a CL free (Liver [5]) of less than 2.3 L/h/kg and an EC50 (MX1) of 19 nM. The Papp [6] was 12 ×10⁻⁶ cm/s.
In the case of `Cn1cc(-c2ccccc2Oc2ccccc2)c2cc[nH]c2c1=O`, the CL free (Liver [1]) is reported as 5600 L/h/kg, the Ki [2] is reported as 48 nM and the EC50 [3] is reported as 480 nM. The CL free (Liver [4]) was 2400 L/h/kg, the CL free (Liver [5]) was 100 L/h/kg and the EC50 (MX1) was 550 nM. For the same compound, the Papp [6] was 31 ×10⁻⁶ cm/s.
Work on `Cn1cc(-c2cc(NS(C)(=O)=O)ccc2Oc2ccccc2)c2cc[nH]c2c1=O` yielded a bioavailability [7] of 10%, a clearance (Mus musculus [8]) of 39 L/h/kg and a fraction unbound at 4 h, 1 µM [9] of 0.034. It also gave a CL free (Liver [1]) of 18 L/h/kg, a fraction unbound at 4 h, 1 µM [10] of 0.039 and a Ki [2] of 2.4 nM. For the same compound, the EC50 [3] was 11 nM, the fAUC (Mus musculus [11]) was 0.34 µM·h and the CL free (Liver [4]) was 120 L/h/kg. The CL free (Liver [5]) was 5 L/h/kg, the EC50 (MX1) was 16 nM and the FaFg (Mus musculus [12]) was 0.77. The FaFg (Rattus norvegicus [13]) was 0.32, the bioavailability [14] was 55% and the clearance (Rattus norvegicus [15]) was 74 L/h/kg. It also gave a fAUC (Rattus norvegicus [16]) of 0.016 µM·h and a Papp [6] of 12 ×10⁻⁶ cm/s.
`Cn1cc(-c2cc(NS(C)(=O)=O)ccc2OCc2ccccc2)c2cc[nH]c2c1=O` showed a CL free (Liver [1]) of 54 L/h/kg, a Ki [2] of 68 nM and an EC50 [3] of 120 nM. For the same compound, the CL free (Liver [4]) was 34 L/h/kg, the CL free (Liver [5]) was 7.3 L/h/kg and the EC50 (MX1) was 110 nM. The Papp [6] was 24 ×10⁻⁶ cm/s.
`Cn1cc(-c2cc(NS(C)(=O)=O)ccc2Oc2cccnc2)c2cc[nH]c2c1=O` showed a CL free (Liver [1]) of 32 L/h/kg, a Ki [2] of 6.3 nM and an EC50 [3] of 67 nM. The CL free (Liver [4]) was 21 L/h/kg, the CL free (Liver [5]) was 5.2 L/h/kg and the EC50 (MX1) was 34 nM. The Papp [6] was 3 ×10⁻⁶ cm/s.
Compound `Cn1cc(-c2cc(S(C)(=O)=O)ccc2Oc2ccccc2)c2cc[nH]c2c1=O` has a CL free (Liver [1]) of 23 L/h/kg, a Ki [2] of 5.8 nM and an EC50 [3] of 50 nM. The CL free (Liver [4]) was 65 L/h/kg, the CL free (Liver [5]) was 5.5 L/h/kg and the EC50 (MX1) was 52 nM. It also gave a Papp [6] of 24 ×10⁻⁶ cm/s.
`Cn1cc(-c2cc(NS(C)(=O)=O)ccc2Oc2ccc(F)cc2F)c2cc[nH]c2c1=O` gave a bioavailability [7] of 40%, a clearance (Mus musculus [8]) of 10 L/h/kg and a fraction unbound at 4 h, 1 µM [9] of 0.036. The CL free (Liver [1]) was 17 L/h/kg, the fraction unbound at 4 h, 1 µM [10] was 0.033 and the Ki [2] was 4.5 nM. For the same compound, the EC50 [3] was 21 nM, the fAUC (Mus musculus [11]) was 1.3 µM·h and the CL free (Liver [4]) was less than 3.9 L/h/kg. The CL free (Liver [5]) was 9.3 L/h/kg, the EC50 (MX1) was 29 nM and the FaFg (Mus musculus [12]) was 0.7. The FaFg (Rattus norvegicus [13]) was 0.52, the bioavailability [14] was 65% and the clearance (Rattus norvegicus [15]) was 25 L/h/kg. It also gave a fAUC (Rattus norvegicus [16]) of 0.19 µM·h and a Papp [6] of 17 ×10⁻⁶ cm/s.
`CCS(=O)(=O)Nc1ccc(OC2CCC(N(C)C)CC2)c(-c2cn(C)c(=O)c3[nH]ccc23)c1` (stereo not given) showed a CL free (Liver [1]) of 7.5 L/h/kg, a Ki [2] of 26 nM and an EC50 [3] of 270 nM. It also gave a CL free (Liver [4]) of less than 2.7 L/h/kg, a CL free (Liver [5]) of less than 1.6 L/h/kg and an EC50 (MX1) of 86 nM. For the same compound, the Papp [6] was 2.7 ×10⁻⁶ cm/s.
Compound `CCS(=O)(=O)Nc1ccc(Oc2ccccc2)c(-c2cn(C)c(=O)c3[nH]ccc23)c1` has a CL free (Liver [1]) of 55 L/h/kg, a Ki [2] of 1.5 nM and an EC50 [3] of 8.1 nM. It also gave a CL free (Liver [4]) of 200 L/h/kg, a CL free (Liver [5]) of less than 2.7 L/h/kg and an EC50 (MX1) of 14 nM. The Papp [6] was 22 ×10⁻⁶ cm/s.
For `Nc1ncn([C@@H]2O[C@H](CO)[C@@H](O)[C@H]2O)c(=O)n1` [AZACITIDINE], the MTD at 168 h [17] was 8 mg/kg and the Activity (Mus musculus [18]) was 1%.
With `Cn1cc(-c2cc(NS(C)(=O)=O)ccc2OC2CCOCC2)c2cc[nH]c2c1=O` the CL free (Liver [1]) was less than 5.4 L/h/kg, the Ki [2] was 68 nM and the EC50 [3] was 90 nM. It also gave a CL free (Liver [4]) of 14 L/h/kg, a CL free (Liver [5]) of less than 1.8 L/h/kg and an EC50 (MX1) of 72 nM. It also gave a Papp [6] of 1.7 ×10⁻⁶ cm/s.
In the case of `Cn1cc(-c2cc(NS(C)(=O)=O)ccc2Oc2ccccc2C(F)(F)F)c2cc[nH]c2c1=O`, the CL free (Liver [1]) is reported as 81 L/h/kg, the Ki [2] is reported as 6.4 nM and the EC50 [3] is reported as 76 nM. The CL free (Liver [4]) was 15 L/h/kg, the CL free (Liver [5]) was 32 L/h/kg and the EC50 (MX1) was 83 nM. It also gave a Papp [6] of 7.8 ×10⁻⁶ cm/s.
`CCS(=O)(=O)Nc1ccc(Oc2c(F)cc(F)cc2F)c(-c2cn(C)c(=O)c3[nH]ccc23)c1` gave a CL free (Liver [1]) of 54 L/h/kg, a Ki [2] of 12 nM and an EC50 [3] of 19 nM. For the same compound, the CL free (Liver [4]) was 14 L/h/kg, the CL free (Liver [5]) was 6.1 L/h/kg and the EC50 (MX1) was 7.9 nM. It also gave a Papp [6] of 21 ×10⁻⁶ cm/s.
